From article PMC6906348 (Therapeutic Advances in Medical Oncology, 2019)

Assays:
[1] = tested on: patients with MET-dysregulated advanced hepatocellular carcinoma (HCC); experiment: Antitumor activity per RECIST 1.1; assay type: in vivo, human; settings: for Best overall response: Unknown: RECIST 1.1 data do not qualify for PD, PR, or SD
How it was run: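 Asia-Pacific patients with advanced HCC received oral test compound twice daily in continuous 21-day cycles: 300 mg capsules (dose-determining), or 600 mg capsules or 400 mg tablets (expansion), until progression or toxicity. Investigator read response per RECIST 1.1 on CT, or contrast MRI if CT was contraindicated. MET-high meant IHC 3+ in ⩾50% tumor cells, or 2+ in ⩾50% plus FISH GCN ⩾5.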

[2] = tested on: MET; settings: cited from earlier work
[3] = tested on: patients with advanced solid tumors; settings: cited from earlier work
[4] = tested on: MET-amplified experimental HCC tumors; settings: cited from earlier work
[5] = tested on: MET-dependent tumor models; settings: at well tolerated doses; cited from earlier work
[6] = Dose-determining n = 8 (300 mg BID capsules)
[7] = Dose-expansion, All patients n = 30
[8] = Dose-expansion, MET-high n = 10
[9] = MET-high expansion group (n = 10)
[10] = MET-high expansion group, 1 patient

Compound: CNC(=O)c1ccc(-c2cnc3ncc(Cc4ccc5ncccc5c4)n3n2)cc1F [capmatinib]
- Best overall response: Complete response (CR) [1, 6]: 0 n (%)
- Best overall response: Partial response (PR) [1, 6]: 0 n (%)
- Best overall response: Progressive disease [1, 6]: 3 (38) n (%)
- Best overall response: Unconfirmed CR [1, 6]: 0 n (%)
- Best overall response: Unconfirmed PR [1, 6]: 0 n (%)
- Disease control rate (CR + PR + SD) (95% CI) [1, 6]: 2 (25) (3.2−65.1) n (%)
- Overall response rate (CI 95%) [1, 6]: 0 (0−36.9) n (%)
- Best overall response: Unknown [1, 6]: 3 (38) n (%)
- Best overall response: Complete response (CR) [1, 7]: 1 (3) n (%)
- Best overall response: Partial response (PR) [1, 7]: 2 (7) n (%)
- Best overall response: Progressive disease [1, 7]: 16 (53) n (%)
- Best overall response: Unconfirmed CR [1, 7]: 0 n (%)
- Best overall response: Unconfirmed PR [1, 7]: 1 (3) n (%)
- Disease control rate (CR + PR + SD) (95% CI) [1, 7]: 10 (33) (17.3−52.8) n (%)
- Overall response rate (CI 95%) [1, 7]: 3 (10) (2.1−26.5) n (%)
- Best overall response: Unknown [1, 7]: 4 (13) n (%)
- Best overall response: Complete response (CR) [1, 8]: 1 (10) n (%)
- Best overall response: Partial response (PR) [1, 8]: 2 (20) n (%)
- Best overall response: Progressive disease [1, 8]: 4 (40) n (%)
- Best overall response: Unconfirmed CR [1, 8]: 0 n (%)
- Best overall response: Unconfirmed PR [1, 8]: 1 (10) n (%)
- Disease control rate (CR + PR + SD) (95% CI) [1, 8]: 5 (50) (18.7−81.3) n (%)
- Overall response rate (CI 95%) [1, 8]: 3 (30) (6.7−65.2) n (%)
- Best overall response: Unknown [1, 8]: 1 (10) n (%)
- Best overall response: Complete response (CR) ([1]; Dose-expansion, MET-low n = 20): 0 n (%)
- Best overall response: Partial response (PR) ([1]; Dose-expansion, MET-low n = 20): 0 n (%)
- Best overall response: Progressive disease ([1]; Dose-expansion, MET-low n = 20): 12 (60) n (%)
- Best overall response: Unconfirmed CR ([1]; Dose-expansion, MET-low n = 20): 0 n (%)
- Best overall response: Unconfirmed PR ([1]; Dose-expansion, MET-low n = 20): 0 n (%)
- Disease control rate (CR + PR + SD) (95% CI) ([1]; Dose-expansion, MET-low n = 20): 5 (25) (8.7−49.1) n (%)
- Overall response rate (CI 95%) ([1]; Dose-expansion, MET-low n = 20): 0 (0−16.8) n (%)
- Best overall response: Unknown ([1]; Dose-expansion, MET-low n = 20): 3 (15) n (%)
- number of complete responses [1, 9]: 1
- number of partial responses [1, 9]: 2
- duration of durable complete response [1, 10]: > 600 days
- duration of durable partial response [1, 10]: > 600 days
- overall response rate ([1]; all expansion patients (n = 30), regardless of MET status): 10%
- time on treatment of two responding patients ([1]; at data cut-off, still on treatment): over 600 days
- patients with MET-high status achieving tumor shrinkage ([1]; expansion stage): 6/10
- overall response rate ([1]; expansion stage, MET-high (n = 10)): 30%
- MET inhibition [2]: highly potent and selective
- safety profile [3]: tolerable safety profile
- sensitivity of tumors to capmatinib [4]: highly sensitive
- effect on MET-dependent tumor models [5]: causes regression
